Source: ChEMBL document CHEMBL4732185, “Synthesis, biological evaluation and structure-activity relationship of novel dichloroacetophenones targeting pyruvate dehydrogenase kinases with potent anticancer activity” (Eur J Med Chem, 2021)
Activity calls are given as the source filed them. The rule behind the calls is not given here.

Legend:
PC-3 = assay: Antiproliferative activity against human PC3 cells assessed as growth inhibition after 72 hrs by MTT assay; assay type: functional, cell-based
How it was run: (§1)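 MTT viability assay. Cancer lines seeded at 3000–6000 cells/well and L02 at 7000 cells/well, cultured overnight, then exposed to a full dose range for 72 h. MTT (0.5 mg/mL) added for 4 h, supernatant removed, formazan dissolved in DMSO, absorbance read at 570 nm. IC50 taken as the mean of three independent experiments. Cells grown in DMEM + 10% FBS, 37 °C, 5% CO2.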

MCF7 [1] = assay: Antiproliferative activity against human MCF7 cells assessed as growth inhibition after 72 hrs by MTT assay; assay type: functional, cell-based; how it was run: as §1
L02 = assay: Cytotoxicity against human L02 cells assessed as reduction in cell viability after 72 hrs by MTT assay; assay type: cell-based; how it was run: as §1
HCT-116 = assay: Antiproliferative activity against human HCT-116 cells assessed as growth inhibition after 72 hrs by MTT assay; assay type: functional, cell-based; how it was run: as §1
SH-SY5Y = assay: Antiproliferative activity against human SHSY-5Y cells assessed as growth inhibition after 72 hrs by MTT assay; assay type: functional, cell-based; how it was run: as §1
A-375 [2] = assay: Antiproliferative activity against human A375 cells assessed as growth inhibition after 72 hrs by MTT assay; assay type: functional, cell-based; how it was run: as §1
A549 [3] = assay: Antiproliferative activity against human A549 cells assessed as growth inhibition after 72 hrs by MTT assay; assay type: functional, cell-based; how it was run: as §1
A549 [4] = assay: Antiproliferative activity against human A549 cells assessed as growth inhibition at 1 uM after 72 hrs by MTT assay relative to control; assay type: functional; conditions: for inhibition of growth at 1 µM: read-out: GI
How it was run: (§2)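 Single-concentration MTT screen on MCF-7 and A549 cells grown in DMEM + 10% FBS. Cells at 3000–6000/well, cultured overnight, then given compound in buffer with 1% DMSO for 72 h. MTT (0.5 mg/mL) added for 4 h, formazan dissolved in DMSO, A570 read. Percent inhibition reported as the average ± S.D. of three independent measurements.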

A549 [5] = assay: Antiproliferative activity against human A549 cells assessed as growth inhibition at 10 uM after 72 hrs by MTT assay relative to control; assay type: functional; conditions: for inhibition of growth at 10 µM: read-out: GI; how it was run: as §2
[6] = Inhibition of PDK (unknown origin) using RYHGHSMSDP as substrate after 30 mins by Kinase-Glo luminescent assay; parameters: species or system Homo sapiens
MCF7 [7] = assay: Antiproliferative activity against human MCF7 cells assessed as growth inhibition at 1 uM after 72 hrs by MTT assay relative to control; assay type: functional; conditions: for inhibition of growth at 1 µM: read-out: GI; how it was run: as §2
MCF7 [8] = assay: Antiproliferative activity against human MCF7 cells assessed as growth inhibition at 10 uM after 72 hrs by MTT assay relative to control; assay type: functional; conditions: for inhibition of growth at 10 µM: read-out: GI; how it was run: as §2
Homo sapiens [9] = organism: Homo sapiens; assay: Inhibition of PDK (unknown origin) using RYHGHSMSDP as substrate at 1 uM after 30 mins by Kinase-Glo luminescent assay
A-375 [10] = assay: Induction of cell cycle arrest in human A375 cells assessed as accumulation at G2 phase at 5 uM after 24 hrs by propidium iodide staining based flow cytometric analysis (reference value: 10.02%); assay type: functional
A-375 [11] = assay: Induction of apoptosis in human A375 cells assessed as necrotic cells at 5 uM after 36 hrs by annexinV-FITC/propidium iodide staining based flow cytometric analysis (reference value: 1.63%); assay type: functional
A-375 [12] = assay: Induction of cell cycle arrest in human A375 cells assessed as accumulation at G1 phase at 5 uM after 24 hrs by propidium iodide staining based flow cytometric analysis (reference value: 52.65%); assay type: functional
A-375 [13] = assay: Induction of apoptosis in human A375 cells assessed as viable cells at 5 uM after 24 hrs by annexinV-FITC/propidium iodide staining based flow cytometric analysis (Rvb= 97.94%); assay type: functional; conditions: read-out: Activity
A-375 [14] = assay: Induction of apoptosis in human A375 cells assessed as late apoptotic cells at 5 uM after 12 hrs by annexinV-FITC/propidium iodide staining based flow cytometric analysis (reference value: 0.63%); assay type: functional
A-375 [15] = assay: Induction of apoptosis in human A375 cells assessed as early apoptotic cells at 5 uM after 12 hrs by annexinV-FITC/propidium iodide staining based flow cytometric analysis (reference value: 0.87%); assay type: functional
A-375 [16] = assay: Induction of apoptosis in human A375 cells assessed as early apoptotic cells at 5 uM after 36 hrs by annexinV-FITC/propidium iodide staining based flow cytometric analysis (reference value: 3.2%); assay type: functional
A-375 [17] = assay: Induction of cell cycle arrest in human A375 cells assessed as accumulation at S phase at 5 uM after 24 hrs by propidium iodide staining based flow cytometric analysis (reference value: 37.33%); assay type: functional
A-375 [18] = assay: Induction of apoptosis in human A375 cells assessed as early apoptotic cells at 5 uM after 24 hrs by annexinV-FITC/propidium iodide staining based flow cytometric analysis (reference value: 0.87%); assay type: functional
A-375 [19] = assay: Induction of apoptosis in human A375 cells assessed as late apoptotic cells at 5 uM after 24 hrs by annexinV-FITC/propidium iodide staining based flow cytometric analysis (reference value: 0.63%); assay type: functional
A-375 [20] = assay: Induction of apoptosis in human A375 cells assessed as viable cells at 5 uM after 36 hrs by annexinV-FITC/propidium iodide staining based flow cytometric analysis (reference value: 94.15%); assay type: functional; conditions: read-out: Activity
A-375 [21] = assay: Inhibition of PDK in human A375 cells assessed as reduction in phosphorylation of PDC E1alpha at ser293 residues at 5 uM after 24 hrs by Western blot analysis; assay type: cell-based
How it was run: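 A375 cells in 6-well plates, treated 24 h. Lysed 15 min and spun 12000 rpm at 4 °C for 15 min. Protein equalized by BCA and denatured in SDS buffer at 100 °C for 8 min. Run on SDS-PAGE, transferred to nitrocellulose, blocked in 5% milk 2 h, primary antibody overnight, HRP anti-rabbit IgG 2 h, ECL detection.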

A-375 [22] = assay: Induction of apoptosis in human A375 cells assessed as necrotic cells at 5 uM after 12 hrs by annexinV-FITC/propidium iodide staining based flow cytometric analysis (reference value: 0.56%); assay type: functional
A-375 [23] = assay: Induction of apoptosis in human A375 cells assessed as necrotic cells at 5 uM after 24 hrs by annexinV-FITC/propidium iodide staining based flow cytometric analysis (reference value: 0.56%); assay type: functional
A-375 [24] = assay: Induction of apoptosis in human A375 cells assessed as late apoptotic cells at 5 uM after 36 hrs by annexinV-FITC/propidium iodide staining based flow cytometric analysis (reference value: 1.02%); assay type: functional
A-375 [25] = assay: Induction of apoptosis in human A375 cells assessed as viable cells at 5 uM after 12 hrs by annexinV-FITC/propidium iodide staining based flow cytometric analysis (reference value: 97.94%); assay type: functional; conditions: read-out: Activity
A549 [26] = assay: Antiproliferative activity against human A549 cells assessed as reduction in cell viability after 24 hrs by MTT assay; assay type: functional, cell-based; conditions: A549, 24 h
Homo sapiens [27] = organism: Homo sapiens; assay: Inhibition of PDK (unknown origin) using RYHGHSMSDP as substrate at 80 uM after 30 mins by Kinase-Glo luminescent assay
[28] = Homo sapiens, PC-3, 72 h, read-out: IC50
[29] = Homo sapiens, MCF7, 72 h, read-out: IC50
[30] = Homo sapiens, L02, 72 h, read-out: IC50
[31] = Homo sapiens, HCT-116, 72 h, read-out: IC50
[32] = Homo sapiens, SH-SY5Y, 72 h, read-out: IC50
[33] = Homo sapiens, A-375, 72 h, read-out: IC50
[34] = Homo sapiens, A549, 72 h, read-out: IC50

Structure (SMILES)	IC50 (PC-3; [28]) [µM]	IC50 (MCF7 [1]; [29]) [µM]	IC50 (L02; [30]) [µM]	IC50 (HCT-116; [31]) [µM]	IC50 (SH-SY5Y; [32]) [µM]	IC50 (A-375 [2]; [33]) [µM]	IC50 (A549 [3]; [34]) [µM]	EC50 [6] [µM]	growth inhibition (GI) (MCF7 [7])	inhibition (Homo sapiens [9]) [%]	inhibition of growth at 1 µM (A549 [4]) [%]	inhibition of growth at 10 µM (A549 [5]) [%]	inhibition of growth at 1 µM (MCF7 [7]) [%]	inhibition of growth at 10 µM (MCF7 [8]) [%]	other results
O=C([O-])C(Cl)Cl.[Na+] [SODIUM DICHLOROACETATE]	15700	13400	21700	9800	17400	20100	19500	–	–	–	–	–	–	–	–
CN(C)C(=O)c1ccc(S(=O)(=O)c2ccc(NC(=O)[C@@](C)(O)C(F)(F)F)c(Cl)c2)cc1	–	–	–	–	–	–	–	0.053	inactive	98.7	–	–	–	–	IC50 (PC-3; pc-3): Not Active; growth inhibition (GI) (A549 [4]): inactive; growth inhibition (GI) (A549 [5]): inactive; IC50 (MCF7 [1]; mcf7): Not Active; IC50 (L02; l02): Not Active; IC50 (HCT-116; hct-116): Not Active; IC50 (SH-SY5Y; sh-sy5y): Not Active; IC50 (A-375 [2]; a-375): Not Active; growth inhibition (GI) (MCF7 [8]): inactive; IC50 (A549 [3]; a549): Not Active
CC(C)(O)c1ccc(Nc2ccc(C(=O)C(Cl)Cl)cc2[N+](=O)[O-])cc1	2.34	2.98	7.8	1.5	2.3	1.8	3.1	1.49	–	48.8	37.9	96.3	33.9	92.8	–
CC(C)Oc1ccc(C(=O)C(Cl)Cl)cc1[N+](=O)[O-]	8.7	7.8	16.9	6.2	5.6	4.9	3.5	0.33	inactive	72.4	18.7	98.2	–	73.4	Activity (A-375 [10]): 11.01%; Activity (A-375 [11]): 2.31%; Activity (A-375 [12]): 58.34%; viability at 5 µM (A-375 [13]): 84.2%; Activity (A-375 [14]): 2.66%; Activity (A-375 [15]): 2.43%; Activity (A-375 [16]): 6.6%; Activity (A-375 [17]): 30.65%; Activity (A-375 [18]): 4.71%; Activity (A-375 [19]): 6.83%; viability at 5 µM (A-375 [20]): 68.9%; inhibition (A-375 [21]): Active; Activity (A-375 [22]): 3.77%; Activity (A-375 [23]): 4.29%; Activity (A-375 [24]): 18.83%; viability at 5 µM (A-375 [25]): 91.1%
O=C(c1ccccc1)C(Cl)Cl	23.1	21.4	19.7	12.9	17.7	16.9	18.7	> 80	inactive	–	–	55.2	–	42.2	IC50 (A549 [26]): 15.9 µM; growth inhibition (GI) (A549 [4]): inactive; inhibition (Homo sapiens [27]): 36.6%
CC(C)c1ccc(Nc2ccc(C(=O)C(Cl)Cl)cc2[N+](=O)[O-])cc1	0.38	1.21	1.5	0.7	1	0.9	0.33	0.34	–	80	75.2	97	38.6	94	–
CC(C)(C)c1ccc(Nc2ccc(C(=O)C(Cl)Cl)cc2[N+](=O)[O-])cc1	0.47	1.9	5.9	0.5	1.1	0.9	1.2	0.55	–	65.8	48.8	93.2	41.2	96.4	–
